Assay [1] addresses T1, RAC-alpha serine/threonine-protein kinase (Homo sapiens, UniProt P31749). Description: Inhibition of wild type AKT1 expressed in HEK293 cells assessed as reduction of IGF1-induced GSK3-beta Ser9 phosphorylation treated 20 mins before IGF1 stimulation by immunoblotting. The format is cell-based. An outline of the steps:
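Untransfected HEK293 cells carrying endogenous Akt were serum-starved overnight. They were treated with compound for 20 min, then stimulated with 50 ng/ml IGF-1 for 10 min. DMSO stocks were diluted 1:1000. Lysates in Tris pH 7.5/Triton buffer with phosphatase inhibitors were immunoblotted for GSK3β Ser9 and Akt Thr308/Ser473 phosphorylation, read by ECL.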

A short description of assay [2]: Inhibition of myristoylated AKT3 M229G mutant expressed in HEK293T cells by in vitro immunoprecipitation kinase assay. Type of assay: cell-based. As to conditions: hek-293t. An outline of the steps:
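Myristoylated HA-tagged Akt3 was expressed in HEK293T cells, which were lysed in Tris pH 7.5 buffer containing Triton X, protease and phosphatase inhibitors. Lysates were protein-normalised and immunoprecipitated overnight at 4°C on BSA-blocked anti-HA matrix. Kinase activity of the immunoprecipitate was measured in vitro across inhibitor concentrations to derive IC50.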

Assay [3] concerns HEK-293T. Description: Induction of myristoylated AKT3 M229G mutant Thr308 hyperphosphorylation expressed in HEK293T cells at 10 uM after 30 mins by immunoblotting. The format is cell-based.
Assay [4] deals with HEK-293T. Description: Induction of myristoylated AKT2 M225G and kinase dead D289A mutant Thr308 hyperphosphorylation expressed in HEK293T cells at 10 uM after 30 mins by immunoblotting. Type of assay: cell-based. On the technique in general: Immunoblotting shows a protein as a band on a membrane.
Assay [5] deals with T1, RAC-alpha serine/threonine-protein kinase. The assay is described as follows: Inhibition of myristoylated wild type AKT1 expressed in HEK293T cells by in vitro immunoprecipitation kinase assay. The format is cell-based, HEK-293T. In short, it runs like this: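 Myristoylated HA-tagged wild-type or analog-sensitive Akt1/2/3 expressed in HEK293T cells, then immunoprecipitated on anti-HA matrix. The immunoprecipitate was used in an in vitro kinase assay with Tris pH 7.5 buffer containing 10 mM MgCl2, β-glycerophosphate, orthovanadate and 2 mM DTT. IC50 determined from inhibitor titration.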

The test system of assay [6] is RAC-alpha serine/threonine-protein kinase (Homo sapiens), P31749 [M227G]. The assay is described as follows: Inhibition of myristoylated AKT1 M227G mutant expressed in HEK293T cells assessed as reduction of GSK3-beta Ser9 phosphorylation after 30 mins by immunoblotting. The format is cell-based. As to conditions: HEK-293T.
RAC-alpha serine/threonine-protein kinase (Homo sapiens), P31749 [M227G], sequence (P31749 whole entry M227G): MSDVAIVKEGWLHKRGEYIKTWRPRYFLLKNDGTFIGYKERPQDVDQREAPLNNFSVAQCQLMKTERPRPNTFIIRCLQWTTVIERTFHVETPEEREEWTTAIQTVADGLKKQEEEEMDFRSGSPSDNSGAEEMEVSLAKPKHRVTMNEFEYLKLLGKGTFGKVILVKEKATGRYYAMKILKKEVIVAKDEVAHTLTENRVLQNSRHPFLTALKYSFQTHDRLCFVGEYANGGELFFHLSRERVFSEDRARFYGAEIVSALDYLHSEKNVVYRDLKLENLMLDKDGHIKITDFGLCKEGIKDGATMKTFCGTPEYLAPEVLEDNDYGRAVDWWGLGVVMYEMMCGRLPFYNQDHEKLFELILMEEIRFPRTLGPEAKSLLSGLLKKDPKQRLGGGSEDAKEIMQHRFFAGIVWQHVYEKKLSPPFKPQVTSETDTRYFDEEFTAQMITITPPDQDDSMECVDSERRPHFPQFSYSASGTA
For assay [7] the test system is unchanged. The assay is described as follows: Induction of myristoylated AKT1 M227G mutant Ser473 hyperphosphorylation expressed in HEK293 cells after 30 mins by immunoblotting. As to conditions: HEK-293.
Assay [8] concerns HEK-293T. Description: Induction myristoylated AKT2 M225G mutant Ser473 hyperphosphorylation expressed in HEK293T cells at 10 uM after 30 mins by immunoblotting. The format is cell-based.
Assay [9] concerns HEK-293T. Description: Induction of myristoylated AKT3 M229G mutant Ser473 hyperphosphorylation expressed in HEK293T cells at 10 uM after 30 mins by immunoblotting. Type of assay: cell-based.
Assay [10] has as its system HEK-293T. The assay is described as follows: Induction of nonmyristoylated AKT2 M225G and kinase dead D289A mutant Thr308 hyperphosphorylation expressed in HEK293T cells at 10 uM after 30 mins by immunoblotting. The format is cell-based.
Assay [11] in a line: Inhibition of myristoylated AKT2 M225G mutant expressed in HEK293T cells by in vitro immunoprecipitation kinase assay. The format is cell-based. As to conditions: hek-293t. In short, it runs like this:
(§1)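 Myristoylated HA-tagged Akt (wild-type or analog-sensitive isoforms) was transfected by Lipofectamine into HEK293T cells. Cells were lysed in Tris pH 7.5/NaCl/EDTA/EGTA/Triton buffer with protease and phosphatase inhibitors. Akt was immunoprecipitated overnight at 4°C on BSA-blocked anti-HA matrix, and the washed immunoprecipitate was used for the in vitro kinase assay. IC50 was determined from kinase activity.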

For assay [12], the target named is T1, RAC-alpha serine/threonine-protein kinase. Description: Induction of AKT1 Thr308 phosphorylation expressed in IGF1-stimulated HEK293 cells treated 20 mins before IGF1 stimulation by immunoblotting. Type of assay: cell-based. An outline of the steps: (§2)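 HEK293 cells (not transfected), serum-starved overnight, then given inhibitor for 20 min before 50 ng/ml IGF-1 for a further 10 min. Cells detached in ice-cold Ca/Mg-free PBS with 0.04% EDTA and lysed in Tris pH 7.5 Triton buffer with protease/phosphatase inhibitors. Lysates cleared at 14000 g, protein equalised by Bradford, and pThr308, pSer473 and GSK3β pSer9 read by immunoblot with ECL.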

In assay [13] the test system is RAC-alpha serine/threonine-protein kinase (Homo sapiens), P31749 [M227G]. The assay is described as follows: Induction of myristoylated AKT1 M227G mutant Thr308 hyperphosphorylation expressed in HEK293 cells after 30 mins by immunoblotting. Conditions: HEK-293.
In assay [14] the test system is HEK-293T. Description: Induction myristoylated AKT2 M225G mutant Thr308 hyperphosphorylation expressed in HEK293T cells at 10 uM after 30 mins by immunoblotting. Type of assay: cell-based.
Assay [15] addresses RAC-alpha serine/threonine-protein kinase (Homo sapiens, UniProt P31749, M227G). The assay is described as follows: Inhibition of myristoylated AKT1 M227G mutant expressed in HEK293T cells by in vitro immunoprecipitation kinase assay. The format is cell-based, HEK-293T. An outline of the steps: as §1
For assay [16], the target named is T1, RAC-alpha serine/threonine-protein kinase. Description: Induction of AKT1 Ser473 phosphorylation expressed in IGF1-stimulated HEK293 cells treated 20 mins before IGF1 stimulation by immunoblotting. The format is cell-based. In short, it runs like this: as §2

Activity calls are given as the source filed them. No cut-off for these calls is given here.

T1 sequence (P31749 whole entry): as the sequence (P31749 whole entry M227G) above, with G227M counted along it
RAC-alpha serine/threonine-protein kinase (Homo sapiens, UniProt P31749, M227G), sequence (P31749 whole entry M227G): as the sequence (P31749 whole entry M227G) above

In the case of `CC(C)(C)n1nc(Cc2cccc(I)c2)c2c(N)ncnc21`, in [1], the inhibition entry is “inactive”. Moreover, the IC50 (usually the midpoint of a concentration-inhibition curve) in assay [2] is 120 nM; in assay [5], above 10000 nM; in [11], 240 nM; in assay [15], 28 nM. The outcome with HEK-293T [3], with HEK-293T [4], with HEK-293T [8], in the assay on HEK-293T [9], in the assay on HEK-293T [10] and in the assay on HEK-293T [14] was Active. Further, the inhibition entry in [6] was “Active”. Besides, the Activity result in [7] and in assay [13] was “Dose-dependent effect” throughout. Moreover, the outcome in assay [12] and in assay [16] was inactive.

The record behind these values is ChEMBL document CHEMBL1250448, “Inhibitor hijacking of Akt activation” (Nat Chem Biol, 2009).
